Published values from different studies.
Target: Inhibitor of nuclear factor kappa-B kinase subunit epsilon (IKBKE, Homo sapiens, UniProt Q14164)
One construct used (Q14164 1-716): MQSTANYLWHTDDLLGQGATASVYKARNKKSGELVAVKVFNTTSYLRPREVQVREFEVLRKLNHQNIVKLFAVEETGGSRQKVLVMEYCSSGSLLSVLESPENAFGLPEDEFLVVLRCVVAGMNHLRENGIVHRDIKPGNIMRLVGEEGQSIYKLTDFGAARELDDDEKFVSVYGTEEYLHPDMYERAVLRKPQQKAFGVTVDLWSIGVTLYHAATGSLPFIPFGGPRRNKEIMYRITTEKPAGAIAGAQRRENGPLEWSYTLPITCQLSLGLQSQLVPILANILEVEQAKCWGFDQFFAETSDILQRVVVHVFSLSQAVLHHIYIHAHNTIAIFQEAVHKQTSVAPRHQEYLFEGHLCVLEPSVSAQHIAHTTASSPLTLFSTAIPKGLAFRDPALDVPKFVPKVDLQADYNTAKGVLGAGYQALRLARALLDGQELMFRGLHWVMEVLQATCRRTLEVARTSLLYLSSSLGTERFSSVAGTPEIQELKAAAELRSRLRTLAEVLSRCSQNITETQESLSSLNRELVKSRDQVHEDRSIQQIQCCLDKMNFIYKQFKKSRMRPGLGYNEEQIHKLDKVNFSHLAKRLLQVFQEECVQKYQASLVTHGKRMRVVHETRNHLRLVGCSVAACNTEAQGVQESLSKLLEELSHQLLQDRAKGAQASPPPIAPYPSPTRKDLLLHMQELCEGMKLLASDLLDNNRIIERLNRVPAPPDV

| SMILES | effect on | mode | method | concentration | endpoint | value |
| --- | --- | --- | --- | --- | --- | --- |
| Cn1cncc1[C@@](O)(COc1ccc(C#N)cc1-c1ccc(OC(F)(F)F)cc1)c1ccc(C#N)cc1 | cell-free assay | – | competition with immobilised ligand | 1 µM | remaining binding | 100% |
| Cn1cc(-c2cccc(N3CCc4c(sc5c4CC(C)(C)C5)C3=O)c2CO)cc(Nc2ccncn2)c1=O | enzyme activity | inhibitor | – | 1 µM | inhibition | 9% |
| N#CC1(c2ccccn2)CCN(Cc2cc(C(=O)O)c(=O)n3ccccc23)CC1 | cell-free assay | – | competition with immobilised ligand | 1 µM | remaining binding | 88% |
| COc1ncccc1-c1cnn2ccc(N3CCN(C(=O)OC(C)C)CC3)nc12 | binding | – | competition with immobilised ligand | 1 µM | remaining binding | 69% |
| Cc1nn(C)cc1-c1nc2c(N3CCN(Cc4ccc(Cl)cc4)CC3)c(Cl)cnc2[nH]1 | binding | – | competition with immobilised ligand | 1 µM | remaining binding | 100% |
| CC(C)(C)c1cc(C=C(C#N)C#N)cc(Br)c1O | enzyme activity | inhibitor | – | 0.5 µM | remaining activity | 86.8% |
| Cn1cc(-c2cc(F)cc(N3CCn4c(cc5c4CCCC5)C3=O)c2CO)cc(Nc2ccc(N3CCN(C4COC4)CC3)cn2)c1=O | enzyme activity | inhibitor | – | 0.1 µM | inhibition | 12% |
| Nc1ncc(-c2nc(N3CCOCC3)nc(N3CCOCC3)n2)c(C(F)F)n1 | binding | – | competition with immobilised ligand | 10 µM | remaining binding | 99% |
| O=c1[nH]c2ccccc2n1C1CCN(Cc2ccc(-c3[nH]c4cc5ncnc5cc4nc3-c3ccccc3)cc2)CC1 | enzyme activity | – | – | 0.5 µM | remaining activity | 91.9% |
